Assay outcomes as filed in PubChem.
core dimer inh – inhibitors of HCV core protein dimerization, primary screen, biochemical, TR-FRET, high-throughput; TR-FRET GST/Flag-core106 dimerization, 1536-well; inhibition, % at 5 µM; 0.33% of 300,000 active; AID 1899, 2009;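 active = inhibition above the mean of all tested compounds plus 3 SD, set per screening campaign, cut at about 45% in these data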
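Assay system: tagged HCV core106 pair (GST and Flag); medium: KF-containing HEPES buffer, pH 7.45, DTT, CHAPS, BSA; also added: Eu donor and XL665 acceptor anti-tag antibodies; dosing: 5 µM single dose; timing: compound-protein-antibody incubation 4 h at 22.5 °C; signal: TR-FRET 671 and 617 nm emission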
EBNA-1 inhibitor – EBNA-1 DNA-binding inhibitors, primary screen, biochemical, fluorescence polarization; inhibition, % at 14.8 µM; 0.34% of 300,000 active; in the data active = inhibition above about 28%
ZTA counter – blocks Epstein-Barr virus ZTA, an EBNA-1 counter-screen; 0.15% of 320,000 active; inhibition, % at 11 µM; AID 2234; ZTA-DNA binding, fluorescence polarization; in the data active = inhibition above about 33%
Target sequence (P03206 whole entry, looked up): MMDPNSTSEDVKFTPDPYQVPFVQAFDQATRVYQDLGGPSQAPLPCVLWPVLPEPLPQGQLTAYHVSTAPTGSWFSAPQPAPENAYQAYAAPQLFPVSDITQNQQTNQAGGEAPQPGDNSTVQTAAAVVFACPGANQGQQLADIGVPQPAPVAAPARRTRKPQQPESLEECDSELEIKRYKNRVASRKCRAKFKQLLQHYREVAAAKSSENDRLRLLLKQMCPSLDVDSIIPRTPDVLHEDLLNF
HCV NS3 hel inh – inhibitors of HCV NS3 helicase, primary screen, biochemical, Cy5 molecular beacon fluorescence. Hepatitis C virus NS3 helicase. NS3 helicase DNA unwinding. AID 1800, 2009. inhibition, % at 10.9 µM. 0.56% of 290,000 active;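 active = inhibition above the mean of all tested compounds plus 3 SD, set per campaign, cut at about 35% in these data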;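 also: 0% = DMSO wells and 100% = thioflavine S control wells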
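Test system: hepatitis C virus NS3 helicase domain fragment enzyme. Also added: annealed dual-labelled DNA beacon duplex, ATP-started. Timing: 60 min unwinding reaction at 25 °C after ATP addition. Technique: Cy5 fluorescence. Measure: % inhibition of unwinding.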
PP1 inh – PP1-alpha phosphatase inhibitors, primary screen, counter-screen for PP5 inhibitor project, biochemical, fluorescence, OMFP substrate, single point. Serine/threonine-protein phosphatase PP1-alpha catalytic subunit (Homo sapiens), P62136. inhibition, % at 6.7 µM. AID 2235, 2010. 0.9% of 320,000 active. purified PP1alpha;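 active = inhibition above the mean inhibition of all tested compounds plus 3 SD, computed separately for each screening campaign, cut at about 15% in these data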
Target sequence (P62136 whole entry, looked up): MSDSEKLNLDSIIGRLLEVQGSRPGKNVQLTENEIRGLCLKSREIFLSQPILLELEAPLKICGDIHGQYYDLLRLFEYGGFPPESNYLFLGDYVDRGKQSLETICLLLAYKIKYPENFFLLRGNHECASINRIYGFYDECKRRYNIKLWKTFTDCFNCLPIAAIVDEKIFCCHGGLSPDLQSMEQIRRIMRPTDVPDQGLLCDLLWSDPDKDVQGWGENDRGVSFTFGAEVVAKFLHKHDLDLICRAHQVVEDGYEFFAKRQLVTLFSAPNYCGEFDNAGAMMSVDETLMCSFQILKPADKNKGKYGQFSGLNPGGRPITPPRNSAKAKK
PP1 confirm – PP1 phosphatase inhibitors, confirmation, biochemical, fluorescence, OMFP substrate, triplicate. shares compounds with PP1 inh. purified PP1alpha. inhibition, % at 6.7 µM. 52% of 1,900 active. AID 2358, 2010;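 active = mean PP1 inhibition above a set limit taken from the earlier primary screen, cut at about 15% in these data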
PP5 counter – PP5 phosphatase inhibition by PP1 hits, confirmation, counter-screen for PP1 inhibitor project, biochemical, fluorescence, triplicate; shares compounds with PP1 inh; purified PP5c, OMFP fluorescence; inhibition, % at 6.7 µM; 4% of 1,900 active;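 active = mean PP5 inhibition over triplicate wells above about 9.5% taken from the earlier PP1 screen, limit read from the data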
The depositor's hits bear a star; / = no result shown. Only some compounds are listed: those with a hit (about 1.9% of all), similar ones and a draw of the others.

SMILES	core dimer inh	EBNA-1 inhibitor	ZTA counter	HCV NS3 hel inh	PP1 inh	PP1 confirm	PP5 counter
O=C(O)c1ccccc1-c1nc2ccccc2c(=O)n1O	-2.0	3.9	8.5	3.7	24.6*	29.9*	1.4
CCc1ccc(/C=C2\Oc3cc(OS(C)(=O)=O)ccc3C2=O)cc1	5.0	-12.8	13.7	3.9	1.2	/	/
O=c1c2ccccc2nc(-c2ccccc2)n1O	-1.1	-2.1	-16.2	/	-0.9	/	/
NC(=O)c1ccc(NC(=O)COC(=O)/C=C/c2cn(-c3ccccc3)nc2-c2cccnc2)cc1	-8.3	6.3	11.9	25.9	23.4*	19.0*	-1.3
CCc1ccccc1NC(=O)CNC(=O)c1cccc(S(=O)(=O)N2CCN(Cc3ccccc3)CC2)c1	2.3	3.6	-11.9	/	1.0	/	/
CCOc1ccc(-c2cc(C(=O)NCCCn3ccnc3)c3cc(Br)ccc3n2)cc1	-1.0	-3.3	5.4	-43.4	21.0*	5.6	1.2
Cc1cc2nn(-c3ccc(F)cc3)nc2cc1N	0.9	6.9	-14.7	27.3	-2.3	/	/
COc1ccc(CNC(=O)CN2C(=O)COc3ccc(S(=O)(=O)N4CCOCC4)cc32)cc1	12.3	-1.5	2.0	-0.7	-0.1	/	/
CCOC(=O)C1(Cc2ccccc2C)CCCN(S(=O)(=O)CC)C1 (stereo not given)	-3.1	-5.7	-16.9	-0.9	-1.3	/	/
COc1ccccc1N1CCN(C(=O)c2ccc3c(c2)CCN3S(C)(=O)=O)CC1	2.7	7.3	-0.8	-0.6	-4.5	/	/
COc1cccc(-c2nnc(NC(=O)c3ccc(Cl)s3)o2)c1	18.1	-3.0	2.1	15.7	21.8*	25.2*	-4.9
Cc1ccc(S(=O)(=O)N2CCCN(c3nc4cc(C)ccc4cc3C#N)CC2)cc1	42.9	-0.3	7.9	7.8	0.8	/	/
CC1CC(C)CN(S(=O)(=O)c2ccc(C(=O)Nc3nnc(C4CC4)o3)cc2)C1 (stereo not given)	-8.8	13.5	-4.7	26.6	18.9*	27.4*	-2.5
CCOc1ccc(NC(=O)CC2S/C(=N/N=C3CCCCCC3)NC2=O)cc1 (stereo not given)	14.3	6.7	13.9	-6.5	2.6	/	/
Cc1ccc([N+](=O)[O-])cc1N=C1C(=O)Nc2ccccc21	-6.1	-23.7	-10.2	2.5	-1.8	/	/
COc1ccc(-c2nnc(NC(=O)c3ccc(S(=O)(=O)N4COCC4(C)C)cc3)o2)cc1	5.0	-5.3	-8.8	7.6	29.7*	28.7*	-1.1
COc1ccc(CCNC(=O)COC(=O)CNS(=O)(=O)c2ccc(SC)c([N+](=O)[O-])c2)cc1	/	/	-23.4	/	-0.5	/	/
CCC1CCCCN1S(=O)(=O)c1ccc(C(=O)Nc2nnc(C3CC3)o2)cc1 (stereo not given)	0.7	-2.2	10.0	25.6	23.3*	25.9*	-2.2
Cc1ccc(-c2ccc(SCC(=O)Nc3ccc4c(c3)OCCO4)nn2)cc1	-6.5	-2.0	-14.7	-2.0	38.3*	-2.5	-2.1
CCOC(=O)c1ccc(-n2cc(C(=O)c3cccnc3)nn2)cc1	/	/	/	-13.0	/	/	/
C=Cc1c(C)c2cc3[nH]c(cc4nc(cc5nc(cc1[nH]2)C(C)=C5CCC(=O)O)C(CCC(=O)O)=C4C)c(C)c3C=C	-234.9	95.7*	146.2*	/	61.4*	41.5*	4.0
COc1ccc(C2=CC3=C(Br)C(=O)C(C)(O)C(=O)C3=CO2)cc1 (stereo not given)	24.1	4.0	-5.5	/	-5.1	/	/
[S-]c1nnc(-c2ccc(Br)cc2)n1-c1ccccc1.[Zn+2]	-5.8	-7.0	-3.6	-6.4	20.1*	23.6*	-5.2
Cc1cccc2c1-c1sc(C(=O)Nc3nccs3)cc1CO2	-8.9	12.3	7.0	24.6	21.4*	3.4	-2.9
O=C1NC(=O)/C(=C\c2ccc(OCc3cccc([N+](=O)[O-])c3)cc2)N1	8.3	7.3	0.9	-2.2	43.2*	19.7*	-0.4
SMILES	core dimer inh	EBNA-1 inhibitor	ZTA counter	HCV NS3 hel inh	PP1 inh	PP1 confirm	PP5 counter
CCCCc1c(C(=O)O)cc(OC)cc1C(=O)O	0.8	3.7	8.0	-7.1	-6.0	/	/
O=C1C=C(O)c2c(O)cccc2C1=O	-9.3	0.2	4.5	/	1.6	/	/
CCOC(=O)N1CCN(S(=O)(=O)c2ccc(C(=O)Nc3nnc(C4CC4)o3)cc2)CC1	-6.5	0.1	-8.5	15.4	14.5	/	/
Cc1cc2ccccn2c1C(C[N+](=O)[O-])c1ccc(N(C)C)cc1 (stereo not given)	9.4	-3.5	5.7	2.4	19.5*	4.4	9.8*
CC1CCc2c(sc3nc(CN4CCOCC4)nc(N4CCc5ccccc5C4)c23)C1 (stereo not given)	27.1	13.0	-15.5	6.8	20.8*	10.2	-3.7
CCCCCCCCCCCCCCCC[N+](C)(C)CC	-4.4	1.9	-11.1	/	20.2*	-10.6	2.0
O=C(CSc1n[nH]c(=O)[nH]c1=O)Nc1ccc2c(c1)C(=O)c1ccccc1C2=O	41.7	-4.9	-16.8	2.2	21.1*	30.8*	-1.0
O=C(CN(Cc1ccco1)Cc1ccco1)Nc1cc(S(=O)(=O)N2CCCCC2)ccc1Cl	/	/	6.1	/	9.1	/	/
COc1ccc(CCC(=O)OCC(=O)c2ccc(C)cc2)cc1	-2.9	0.1	-3.6	4.9	3.1	/	/
Cc1cc(C)c2nc(-c3ccccn3)cc(C(=O)Nc3ccc(S(=O)(=O)Nc4cc(C)on4)cc3)c2c1	36.6	8.7	17.9	23.3	10.0	/	/
O=c1cc(O)c2ccc(O)cc2o1	-1.9	-9.3	-1.2	-0.3	5.0	/	/
O=C(Cn1cnc([N+](=O)[O-])c1)c1ccc(F)cc1	6.5	4.2	5.1	/	-2.7	/	/
Cc1cc(N)ccc1N1CCCC1	-0.9	4.5	5.2	-11.5	20.8*	-10.7	-2.5
CCOC(=O)c1cc(NC(=O)NC2CCCCC2)c(C)nc1C	-10.7	3.7	-7.5	17.9	2.9	/	/
Cc1cc(C)c(NC(=O)CSc2nc3ccc(NC(=O)CSc4nnnn4Cc4ccccc4)cc3s2)c(C)c1	15.1	20.8	13.2	-4.0	19.8*	30.5*	-4.9
O=C1C(=O)N(c2ccccc2)C(c2ccccc2[N+](=O)[O-])/C1=C(\O)c1ccccc1 (stereo not given)	1.9	-10.1	-3.0	0.9	-0.3	/	/
COc1ccc(CNC(=O)COC(=O)CCN2C(=O)C3CC=CCC3C2=O)cc1OC (stereo not given)	/	/	-14.2	/	3.1	/	/
C1=C(c2ccco2)N2CCN=C2S1	5.8	6.8	15.3	3.7	-2.1	/	/
